Among the data in ChEMBL document CHEMBL2331437, “Meroterpenoid pigments from the basidiomycete Albatrellus ovinus” (J Nat Prod, 2013) are IC50 values, retold here.

Each structure is given as a SMILES string. A value given as a limit tells only on which side of the number the result lay.

Common to all, as to assay type: functional, cell-based
The nature of test [1]: Cytotoxicity against human […] cells after 48 hrs by MTT assay. Summed up:
(§1)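 Cells grown in RPMI-1640 or DMEM with 10% FBS, 37 °C, 5% CO2. Seeded at 1 × 10^5 cells/mL; adherent lines allowed 12 h to attach, suspension cells seeded just before dosing. Compounds at various concentrations in triplicate, 48 h. MTT (100 μg per well) 4 h at 37 °C, SDS lysis, OD 595 nm; IC50 by Reed and Muench method.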

The next test deals with MCF7. The experiment in a line: Cytotoxicity against human MCF7 cells after 48 hrs by MTT assay. Conditions: MCF7, 48 h. Summed up:
as §1

For another test, the system named is A549. The experiment in a line: Cytotoxicity against human A549 cells after 48 hrs by MTT assay. Conditions: A549, 48 h. An outline of the steps:
as §1
(In general: Tetrazolium dyes change colour on reduction, which living cells bring about.)

For the next test, the system named is HL-60. The experiment in a line: Cytotoxicity against human HL60 cells after 48 hrs by MTT assay. Conditions: HL-60, 48 h. An outline of the steps:
as §1

For orientation: IC50 means the point on the concentration scale where inhibition reaches its midpoint. Low readings indicate higher potency, high ones lower potency. Turning to `COC(=O)c1c(O)cc(O)c(C/C=C(\C)CC/C=C(\C)CCC=C(C)C)c1C` [ALBATRELIN A], the IC50 (in test [1]; in the test on MCF7; in the test on A549; with HL-60) was more than 40 µM each time.
On to `COc1cc(C)c(O)c2c1C=C[C@@](C)(CC/C=C(\C)CCC=C(C)C)O2` [ALBATRELIN B], for which the half-inhibitory concentration (IC50) (in test [1]; in the test with MCF7; with A549; in the test on HL-60) was more than 40 µM in each case.
`CC(C)=CCC/C(C)=C/CC[C@]1(C)C=Cc2c(C)cc(O)cc2O1` [ALBATRELIN C]: the IC50 (in test [1]; in the test on MCF7; in the test with A549; in the test on HL-60) was more than 40 µM in each case.
For `CC(C)=CCC/C(C)=C/CC/C(C)=C/Cc1c(O)cc(C)c2c1oc1c3c(c(O)c(C)c12)O[C@](C)(CC/C=C(\C)CCC=C(C)C)C=C3` [ALBATRELIN D], the IC50 (in test [1]; with MCF7; in the test with A549; in the test on HL-60) was more than 40 µM in each case.
On to `CC(C)=CCC/C(C)=C/CC/C(C)=C/CC1=C(O)C(=O)C(C)=C(c2c(O)cc(O)c(C/C=C(\C)CC/C=C(\C)CCC=C(C)C)c2C)C1=O` [ALBATRELIN E], for which the IC50 (in test [1]; with MCF7; with A549; with HL-60) was more than 40 µM each time.
As to `CC(C)=CCC/C(C)=C/CC/C(C)=C/CC12C(=O)C=C(C)C(=O)C1(O)Oc1c3c(c(O)c(C)c12)O[C@](C)(CC/C=C(\C)CCC=C(C)C)C=C3` (stereo partly drawn) [ALBATRELIN F], the IC50 (in test [1]; with MCF7; in the test on A549; with HL-60) was more than 40 µM throughout.
In the case of `CC(C)=CCC/C(C)=C/CC[C@]1(C)C=Cc2c(O)cc(C)cc2O1` [CONFLUENTIN], the IC50 in test [1] is 17.1 µM; with MCF7 it was 23 µM; in the test on A549, 18.5 µM; in the test with HL-60 it was 15.1 µM.
